# Published values gathered from unrelated publications.
# Each line is one published result; the experiments were not run side by side.
Structure (SMILES),target or system,assay,test system,conditions,endpoint,result
CN(C)c1cc(NC(=O)Cc2ccccn2)c(O)c2c1C[C@H]1C[C@H]3[C@H](N(C)C)C(O)=C(C(N)=O)C(=O)[C@@]3(O)C(O)=C1C2=O,Mycobacteroides abscessus,"microbial growth, resazurin",ATCC19977,,IC50,0.67 µg/mL
Cc1ccccc1C(=O)C#Cc1ccc(F)c(F)c1,Pseudomonas aeruginosa,"microbial growth, absorbance",,"10 µM, 24 h",activity vs control,101%
O/N=c1\cc2n(-c3ccc(Cl)cc3)c3ccccc3nc-2cc1Nc1ccc(Cl)cc1,Mycobacteroides abscessus,microbial growth,,clinical isolate,MIC,> 30 µM
C=CC(=O)NC1CCN(c2ncc3ncnc(Nc4ccc(Oc5ccc6c(c5)ncn6C)c(C)c4)c3n2)CC1,SW837,cell growth or viability,,,EC50,21500 µM
C=C(F)C(=O)N1CCN(c2nc(OC[C@@H]3CCCN3C)nc3c2CCN(c2cccc4cccc(Cl)c24)C3)C[C@@H]1CC#N,MIA PaCa-2,"cell growth or viability, ATP luminescence",,3D culture,IC50,0.00251 µM
CN(C)c1cc(NC(=O)Cc2ccncc2)c(O)c2c1C[C@H]1C[C@H]3[C@H](N(C)C)C(O)=C(C(N)=O)C(=O)[C@@]3(O)C(O)=C1C2=O,Mycobacteroides abscessus,"microbial growth, resazurin",ATCC19977,,IC50,0.57 µg/mL
COc1cc(C#CC(=O)c2ccccc2OC)ccc1O,Pseudomonas aeruginosa,"microbial growth, absorbance",,"10 µM, 24 h",activity vs control,91%
O=C(CO/N=c1\cc2n(-c3ccc(Cl)cc3)c3ccccc3nc-2cc1Nc1ccc(Cl)cc1)NCc1ccc2c(c1)CCO2,Mycobacteroides abscessus,microbial growth,,clinical isolate,MIC,> 30 µM
O=C(C#Cc1ccc(F)c(F)c1)c1ccc(Cl)cc1,Pseudomonas aeruginosa,"microbial growth, absorbance",,"100 µM, 24 h",activity vs control,96%
CN(C)c1cc(NC(=O)CCc2ccccc2)c(O)c2c1C[C@H]1C[C@H]3[C@H](N(C)C)C(O)=C(C(N)=O)C(=O)[C@@]3(O)C(O)=C1C2=O,Mycobacteroides abscessus,"microbial growth, resazurin",ATCC19977,,IC50,8.87 µg/mL
C=CCO/N=c1\cc2n(-c3ccc(Cl)cc3)c3ccccc3nc-2cc1Nc1ccc(Cl)cc1,Mycobacteroides abscessus,microbial growth,,clinical isolate,MIC,> 30 µM
OC(C#Cc1ccc(F)c(F)c1)c1ccccc1 (stereo not shown),Pseudomonas aeruginosa,"microbial growth, absorbance",,"100 µM, 24 h",activity vs control,97%
CN(C)c1cc(NC(=O)c2ccccc2)c(O)c2c1C[C@H]1C[C@H]3[C@H](N(C)C)C(O)=C(C(N)=O)C(=O)[C@@]3(O)C(O)=C1C2=O,Mycobacteroides abscessus,"microbial growth, resazurin",ATCC19977,,IC50,13.8 µg/mL
O=C1CC[C@H](N2Cc3cc(N4CCN(CC5CCN(c6ccc([C@@H]7c8ccc(O)cc8CC[C@@H]7c7ccccc7)cc6)CC5)CC4)ccc3C2=O)C(=O)N1,T47D,"cell growth or viability, ATP luminescence",,5 days,GI50,0.0045 µM
CN(C)c1cc(NC(=O)Cc2cscn2)c(O)c2c1C[C@H]1C[C@H]3[C@H](N(C)C)C(O)=C(C(N)=O)C(=O)[C@@]3(O)C(O)=C1C2=O,Mycobacteroides abscessus,"microbial growth, resazurin",ATCC19977,,IC50,0.23 µg/mL
CCCCC[C@H](O)CC(=O)CCc1ccc(O)c(OC)c1,Pseudomonas aeruginosa,"microbial growth, absorbance",,"10 µM, 24 h",activity vs control,99%
CCOC(=O)CNC(=O)CO/N=c1\cc2n(-c3ccc(Cl)cc3)c3ccccc3nc-2cc1Nc1ccc(Cl)cc1,Mycobacteroides abscessus,microbial growth,,clinical isolate,MIC,> 30 µM
CN(C)c1cc(NC(=O)Cc2cccnn2)c(O)c2c1C[C@H]1C[C@H]3[C@H](N(C)C)C(O)=C(C(N)=O)C(=O)[C@@]3(O)C(O)=C1C2=O,Mycobacteroides abscessus,"microbial growth, resazurin",ATCC19977,,IC50,1.67 µg/mL
O=C(O)CO/N=c1\cc2n(-c3ccc(Cl)cc3)c3ccccc3nc-2cc1Nc1ccc(Cl)cc1,Mycobacteroides abscessus,microbial growth,,clinical isolate,MIC,> 30 µM
O=C(NO)c1ccc(CNc2nc3cccc(-c4ccc5c(c4)OCO5)n3n2)cc1,DU-145,"cell growth or viability, SRB",,,GI50,0.47 µM
COc1ccccc1C(=O)C#Cc1ccc(F)c(F)c1,Pseudomonas aeruginosa,"microbial growth, absorbance",,"100 µM, 24 h",activity vs control,83%
CO/N=c1\cc2n(-c3ccc(Cl)cc3)c3ccccc3nc-2cc1Nc1ccc(Cl)cc1,Mycobacteroides abscessus,microbial growth,,clinical isolate,MIC,> 30 µM
